Laboratory results: paper PMC3656605 (Nature, 2012)

Key:
[1] = system: HIF in IDH1 R132H immortalized human astrocytes; type: cell-based; settings: 21% oxygen, increasing amounts for 16 hours
How it was run: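 Immortalized human astrocytes (passage 10) expressing wild-type or mutant IDH1 were dosed with test compound for 16 h before lysis in 50 mM Tris pH 8.0, 120 mM NaCl, 0.5% NP-40 with protease inhibitors. Extracts were run on 10% SDS-PAGE and transferred to nitrocellulose. Blots were blocked in TBS/5% milk, probed with anti-HIF1α monoclonal antibody, and detected by HRP-secondary chemiluminescence.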

[2] = biological target: T1, EglN1 (Homo sapiens, UniProt Q9GZT9); type: biochemical
[3] = biological target: T2, EglN2 (Homo sapiens, UniProt Q96KS0); type: biochemical; settings: low mM concentrations, reactions lacking exogenous 2-OG
[4] = biological target: T1, EglN1; type: biochemical; remark: listed apart in the source
[5] = biological target: T2, EglN2; type: biochemical; settings: standard assay conditions, 10 μM 2-OG
[6] = biological target: EglN3 (Homo sapiens, UniProt Q9H6Z9); type: biochemical; settings: standard assay conditions, 10 μM 2-OG
[7] = system: collagen P4H-I; assay: Inhibition of collagen P4H-I, 14CO2 release; type: biochemical, human; settings: in vitro; 100 µM 2-oxo-[1-14C]glutarate
[8] = system: Tet1; assay: Inhibition of Tet1, 14CO2 release, double stranded oligonucleotide substrate; type: biochemical, murine; settings: in vitro; 120 µM 2-oxo-[1-14C]glutarate
[9] = system: Tet2; assay: Inhibition of Tet2, 14CO2 release, double stranded oligonucleotide substrate; type: biochemical, murine; settings: in vitro; 120 µM 2-oxo-[1-14C]glutarate
[10] = system: FIH; assay: Inhibition of FIH, 14CO2 release, synthetic peptide substrate; type: biochemical, human; settings: in vitro; 10 µM 2-oxo-[1-14C]glutarate
[11] = system: JMJD2D histone demethylase; assay: JMJD2D histone demethylase activity; type: biochemical; settings: data not shown; for Inhibition of JMJD2D histone demethylase (in words): in vitro
[12] = system: collagen P4H-I; type: biochemical, human; settings: no exogenous 2-OG

T1 sequence (Q9GZT9 whole entry): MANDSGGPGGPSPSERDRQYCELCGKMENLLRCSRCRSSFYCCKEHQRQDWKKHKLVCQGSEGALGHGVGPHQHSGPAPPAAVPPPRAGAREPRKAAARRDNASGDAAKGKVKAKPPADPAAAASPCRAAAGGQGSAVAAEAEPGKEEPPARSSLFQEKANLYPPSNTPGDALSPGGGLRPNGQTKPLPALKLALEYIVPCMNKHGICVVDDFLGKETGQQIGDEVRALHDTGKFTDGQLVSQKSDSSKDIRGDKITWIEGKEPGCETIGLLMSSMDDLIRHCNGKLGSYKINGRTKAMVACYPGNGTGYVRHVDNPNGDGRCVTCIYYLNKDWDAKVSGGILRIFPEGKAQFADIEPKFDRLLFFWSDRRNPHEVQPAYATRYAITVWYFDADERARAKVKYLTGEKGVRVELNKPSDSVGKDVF
T2 sequence (Q96KS0 whole entry): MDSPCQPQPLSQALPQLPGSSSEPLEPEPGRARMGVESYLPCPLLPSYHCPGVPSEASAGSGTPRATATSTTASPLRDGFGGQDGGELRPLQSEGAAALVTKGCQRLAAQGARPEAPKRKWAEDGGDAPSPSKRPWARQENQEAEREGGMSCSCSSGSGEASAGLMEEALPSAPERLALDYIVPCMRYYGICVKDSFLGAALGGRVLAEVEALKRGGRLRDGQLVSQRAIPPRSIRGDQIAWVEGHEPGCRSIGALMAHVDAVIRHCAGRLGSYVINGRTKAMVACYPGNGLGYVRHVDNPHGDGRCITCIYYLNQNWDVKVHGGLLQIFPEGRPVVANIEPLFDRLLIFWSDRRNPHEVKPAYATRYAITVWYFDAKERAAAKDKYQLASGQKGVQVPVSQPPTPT
Sequence of EglN3 (Q9H6Z9 whole entry): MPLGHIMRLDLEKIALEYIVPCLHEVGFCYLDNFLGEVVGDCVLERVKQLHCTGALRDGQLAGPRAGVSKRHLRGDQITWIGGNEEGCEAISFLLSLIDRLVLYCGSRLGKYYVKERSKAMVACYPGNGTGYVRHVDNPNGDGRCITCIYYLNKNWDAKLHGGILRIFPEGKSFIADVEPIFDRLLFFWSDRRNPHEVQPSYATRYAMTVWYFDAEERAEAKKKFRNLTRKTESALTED

Prolyl hydroxylation of HIF1α by EglN1 ([2]; increasing R-2HG with 10 μM 2-OG, concentrations as high as 100 mM) | Promotion of EglN1 activity ([2]; low mM concentrations, reactions lacking exogenous 2-OG) | Promotion of EglN2 activity [3] | Release of 14CO2 in EglN1 assays ([4]; increasing amounts of R-2HG added to 10 μM 2-oxo-[1-14C]glutarate) | IC50 ([5]; read-out: IC50, EglN2 inhibition) [mM] | IC50 ([6]; read-out: IC50, EglN3 inhibition) [mM] | Inhibition of TET1 methyl cytosine hydroxylase (in words) [8] | Inhibition of TET2 methyl cytosine hydroxylase (in words) [9] | Inhibition of HIF asparaginyl hydroxylase FIH (in words) [10] | Promotion of JMJD2D histone demethylase activity [11] | Inhibition of JMJD2D histone demethylase (in words) [11] | Promotion of collagen prolyl 4-hydroxylase activity [12] | Inhibition of EglN1 (in words) ([4]; standard assay conditions, 10 μM 2-OG) | Inhibition of EglN2 (in words) [5] | Inhibition of EglN3 (in words) [6] | SMILES | Resistance of R132H-expressing cells to the agent (HIF immunoblot) [1] | Inhibition of collagen prolyl 4-hydroxylases (in words) [7]
– | – | – | – | – | – | – | – | – | – | – | – | – | – | – | COC(=O)CNC(=O)C(=O)OC [DMOG] | relatively resistant | –
without decreasing | promoted | promoted | progressively decreased | > 5 | > 5 | inhibit | inhibit | inhibit | did not promote | inhibit | did not promote | – | – | – | O=C(O)CC[C@@H](O)C(=O)O [R-2HG, R-2-hydroxyglutarate] | – | inhibit
– | – | – | – | – | – | inhibit | inhibit | inhibit | – | inhibit | – | micromolar to low millimolar inhibitor | micromolar to low millimolar inhibitor | micromolar to low millimolar inhibitor | O=C(O)CC[C@H](O)C(=O)O [S-2HG, S-2-hydroxyglutarate] | – | inhibit
